# Experimental data gathered from unrelated publications.
# Protocols differ between the studies behind these lines.
# Target: Serine/threonine-protein kinase ULK2 (ULK2, Homo sapiens, UniProt Q8IYT8)
# Sequence (Q8IYT8 1-1036, as in one of the studies): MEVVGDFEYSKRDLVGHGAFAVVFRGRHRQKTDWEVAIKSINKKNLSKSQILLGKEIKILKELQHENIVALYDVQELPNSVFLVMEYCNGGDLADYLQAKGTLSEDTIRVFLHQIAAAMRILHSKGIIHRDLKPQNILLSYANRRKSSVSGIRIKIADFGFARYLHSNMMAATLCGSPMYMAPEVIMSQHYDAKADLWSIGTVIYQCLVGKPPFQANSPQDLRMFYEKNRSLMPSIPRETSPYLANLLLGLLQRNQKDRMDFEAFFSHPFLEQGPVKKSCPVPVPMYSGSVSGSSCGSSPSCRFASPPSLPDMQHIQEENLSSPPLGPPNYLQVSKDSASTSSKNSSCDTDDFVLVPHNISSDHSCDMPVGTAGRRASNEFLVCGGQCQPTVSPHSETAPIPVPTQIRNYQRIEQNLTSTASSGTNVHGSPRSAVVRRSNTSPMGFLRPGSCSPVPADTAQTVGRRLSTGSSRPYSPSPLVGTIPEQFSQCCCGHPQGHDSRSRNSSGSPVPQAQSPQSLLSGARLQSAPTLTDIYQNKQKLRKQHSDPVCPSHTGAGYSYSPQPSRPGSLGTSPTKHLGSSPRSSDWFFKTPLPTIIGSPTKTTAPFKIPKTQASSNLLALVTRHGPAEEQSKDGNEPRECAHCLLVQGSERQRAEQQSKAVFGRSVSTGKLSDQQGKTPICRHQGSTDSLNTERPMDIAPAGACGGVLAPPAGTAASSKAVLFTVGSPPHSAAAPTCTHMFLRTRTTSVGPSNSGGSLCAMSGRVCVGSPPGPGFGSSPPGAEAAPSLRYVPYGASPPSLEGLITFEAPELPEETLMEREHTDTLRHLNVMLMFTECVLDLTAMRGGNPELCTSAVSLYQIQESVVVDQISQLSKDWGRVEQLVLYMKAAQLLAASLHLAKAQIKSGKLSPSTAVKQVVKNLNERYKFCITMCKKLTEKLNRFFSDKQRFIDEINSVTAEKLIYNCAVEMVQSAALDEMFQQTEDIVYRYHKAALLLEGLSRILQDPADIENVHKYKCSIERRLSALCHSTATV
SMILES,assay,conditions,quantity,result
CC(C)(C)c1cc(C=C(C#N)C#N)cc(Br)c1O,"enzyme activity, inhibitor",0.5 µM,remaining activity,103%
Cn1cncc1[C@](O)(COc1ccc(C#N)cc1-c1ccc(OC(F)(F)F)cc1)c1ccc(C#N)cc1,"cell-free assay, competition with immobilised ligand",1 µM,remaining binding,100%
COc1ncccc1-c1cnn2ccc(N3CCN(C(=O)OC(C)C)CC3)nc12,"binding, competition with immobilised ligand",1 µM,remaining binding,70%
C#Cc1n[nH]c2c(-c3cn(C(C)c4ccccn4)c(=O)[nH]c3=O)cc(F)cc12 (stereo not drawn),"enzyme activity, inhibitor",1 µM,inhibition,8.6%
Cc1nn(C)cc1-c1nc2c(N3CCN(Cc4ccc(Cl)cc4)CC3)c(Cl)cnc2[nH]1,"binding, competition with immobilised ligand",1 µM,remaining binding,100%
COc1cc(Nc2ncc(F)c(Nc3ccc4c(n3)NC(=O)C(C)(C)O4)n2)cc(OC)c1OC,binding,10 µM,inhibition,100%
C#Cc1n[nH]c2c(-c3cn([C@@H](C)c4ccccc4)c(=O)[nH]c3=O)cc(F)cc12,"enzyme activity, inhibitor",0.1 µM,inhibition,-3.5%
O=c1[nH]c2ccccc2n1C1CCN(Cc2ccc(-c3[nH]c4cc5ncnc5cc4nc3-c3ccccc3)cc2)CC1,cell-free assay,0.5 µM,remaining signal,106%
Nc1ncc(-c2nc(N3CCOCC3)nc(N3CCOCC3)n2)c(C(F)F)n1,"binding, competition with immobilised ligand",10 µM,remaining binding,72%
